Compounds with a hit are over-represented: about 4.9% of the library has one in this group of screens.
STAT1 activator – increases IFN-gamma driven STAT1 reporter signal. activation (% of control), % at 5.5 µM. NIH 3T3 STAT1-luciferase reporter, luminescence; 100% = IFN-gamma alone, no compound. 2.6% of 200,000 active. AID 932;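 active = activation above the screen-wide mean activation plus 3 SD, cut at about 130% in these data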
APP 5'UTR act – APP 5'UTR luciferase reporter activation; SH-SY5Y APP 5'UTR luciferase reporter, luminescence; zero percent = DMSO vehicle wells; activation, % at 2 µM; 1% of 190,000 active;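 active = activation above a set limit, based on mean plus 3 SD of controls, cut at about 140% in these data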
STAT3 activator – STAT3 signaling activation. U3A cells, IL-6 STAT3-luciferase reporter, luminescence; 100% = signal with IL-6 EC80 alone. activation (% of control), % at 5.6 µM. 0.91% of 190,000 active;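 active = activation above the screen-wide mean of compound activation plus 3 SD, cut at about 130% in these data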
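Detection: reporter luminescence signal / Assay system: STAT1-lacking human U3A cells, STAT3 luciferase reporter / Incubation: compound pre-incubation 1 h before IL-6, then 6 h stimulation at 37 °C / Control set: IL-6-only high control / Read-out: % activation relative to IL-6 control / Probe or stimulus: Interleukin-6, 33 ng/mL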
STAT1 inh – inhibitors of IFN-gamma induced STAT1 signaling. 0.35% of 200,000 active. inhibition, % at 5.5 µM. NIH 3T3 STAT1-luciferase reporter, luminescence;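 active = inhibition above a set limit, the mean inhibition across all tested compounds plus 3 SD, cut at about 34% in these data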
STAT3 inh-1 – reduces IL-6 driven STAT3 reporter signal; U3A cells, IL-6 STAT3-luciferase reporter, luminescence; host cell line lacks STAT1; 0.89% of 190,000 active; inhibition, % at 5.5 µM;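 active = inhibition above the mean inhibition across all screened compounds plus 3 SD, cut at about 44% in these data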
NF-kB neuron act – NF-kB expression increase, human neuronal cells; 1.6% of 190,000 active; AID 1239; NF-kB reporter expression; active compounds read high; fold change at 12.5 µM; in the data active = fold change above about 3.3
STAT3 inh-2 – STAT3 inhibition, confirmation assay. shares compounds with STAT3 inh-1. U3A cells, IL-6 STAT3 luciferase reporter, luminescence; cell line lacks STAT1. inhibition, % at 5.7 µM. 45% of 1,200 active;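 active = inhibition above the hit cutoff computed for the primary STAT3 screen, cut at about 44% in these data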
NFkB inh 2 – inhibits NF-kappaB, counter-screen to STAT3 inhibitors. shares compounds with STAT3 inh-1. HEK293T NF-kB luciferase reporter, TNF-alpha induced. inhibition, % at 5.7 µM. 36% of 1,200 active. AID 1308;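 active = inhibition above the mean of solvent-only control wells plus 3 SD, cutoff set per campaign, cut at about 13% in these data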
STAT1 inh STAT3c – counter-screen for STAT3 inhibitors: STAT1 inhibition | inhibition, % at 5.7 µM | NIH 3T3 STAT1-luciferase reporter, IFN-gamma induced, luminescence | 27% of 1,200 active | shares compounds with STAT3 inh-1;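 active = inhibition above the mean plus 3 SD of solvent-only control wells, limit set per screening run, cut at about 16% in these data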
Each line names hits and unclear results; the compound was inactive in the other large screens (follow-up assays come after a bar, where shown).

CN(C)c1ccc(/C=N/NC(=O)c2ccccc2)cc1	STAT1 activator 140, NF-kB neuron act 4.1
N#Cc1nc(N2CCCC2)nc(N2CCCC2)n1	STAT3 inh-1 56 | STAT3 inh-2 56 | NFkB inh 2 28 | STAT1 inh STAT3c inactive
COc1ccc2c(c1OC)C(=O)N(c1cccc(C)c1)C2	STAT1 activator 134.9, NF-kB neuron act 5.19
NC(=O)c1ccc(-c2ncc(-c3ccccc3)o2)cc1	STAT3 inh-1 54, NF-kB neuron act 12 | STAT3 inh-2 inactive | NFkB inh 2 20 | STAT1 inh STAT3c inactive
O=C(CNc1cccc2ccccc12)N/N=C/C(Br)=C/c1ccccc1	none
CCN(C1CCCCC1)S(=O)(=O)c1ccc(S(=O)(=O)NCc2ccncc2)cc1	STAT3 inh-1 62 | STAT3 inh-2 inactive | NFkB inh 2 15 | STAT1 inh STAT3c 25
N#CC(C#N)=Cc1ccc(OCC(=O)N2CCOCC2)cc1	none
O=C(Nc1ccc(NC(=O)c2cccs2)cc1Cl)c1ccco1	STAT1 activator 131
O=C(N/N=C/c1ccccc1)c1n[nH]c2c1CCCC2	STAT3 inh-1 56 | STAT3 inh-2 inactive | NFkB inh 2 inactive | STAT1 inh STAT3c inactive
O=C(c1ccccc1)c1cnc(-c2ccc(Cl)cc2)s1	STAT3 inh-1 48, NF-kB neuron act 6.6 | STAT3 inh-2 inactive | NFkB inh 2 inactive | STAT1 inh STAT3c inactive
CN(CCc1cn[nH]c1)Cc1nc(Cc2ccccc2)no1	none
O=C(Nc1ccc(Nc2ccccc2)cc1)C1CC1	none
CCN(CC(=O)Nc1ccc(C(C)=O)cc1)CC(=O)Nc1cccc(OC)c1	none
O=C(Nc1cccc(Cl)c1)Nc1nc(-c2ccccc2)cs1	none
O=C(Nc1ccccc1)c1ccc2snnc2c1	none
O=C(Nc1ccc(Br)cc1)c1ccc(N2C(=O)C3CC=C(Cl)CC3C2=O)cc1 (stereo not drawn)	STAT3 inh-1 46.6 | STAT3 inh-2 inactive | NFkB inh 2 inactive | STAT1 inh STAT3c inactive
Cc1ccc(C(=O)Nc2ccc(C(=O)O)cc2)cc1S(=O)(=O)NCc1ccccc1	none
Cn1nc(CC(=O)Nc2ccc(N3CCN(C(=O)OC(C)(C)C)CC3)cc2)c2ccccc2c1=O	STAT3 inh-1 80 | STAT3 inh-2 83 | NFkB inh 2 32 | STAT1 inh STAT3c 22
O=C(NC1CCCCC1)c1cc(-c2ccco2)on1	STAT1 activator 129.9
O=C(OCCN1C(=O)c2cccc3c(N4CCOCC4)ccc(c23)C1=O)c1ccccc1Cl	STAT3 inh-1 44 | STAT3 inh-2 47 | NFkB inh 2 16 | STAT1 inh STAT3c inactive
N/C(=N\OC(=O)c1cccc(Cl)c1)c1ccccn1	APP 5'UTR act 166.3, STAT3 inh-1 74.2, NF-kB neuron act 5.26 | STAT3 inh-2 inactive | NFkB inh 2 inactive | STAT1 inh STAT3c inactive
COc1ccc(OC)c(NC(=O)CSc2ncnc3c2cnn3-c2ccccc2Cl)c1	STAT3 inh-1 79, NF-kB neuron act 3.3 | STAT3 inh-2 81 | NFkB inh 2 31 | STAT1 inh STAT3c 26
COc1ccc(CC(=O)Nc2cccc(SC)c2)cc1OC	STAT3 inh-1 47 | STAT3 inh-2 44 | NFkB inh 2 inactive | STAT1 inh STAT3c inactive
COc1cc(C2CC(=O)c3c([nH]c(C(=O)OCCOC(C)C)c3C)C2)cc(OC)c1OC (stereo not drawn)	STAT3 inh-1 58.8 | STAT3 inh-2 45.6 | NFkB inh 2 inactive | STAT1 inh STAT3c 20.8
O=C(c1cc(COc2c(F)cccc2F)on1)N1CCC(c2ccncc2)CC1	STAT3 inh-1 53 | STAT3 inh-2 59 | NFkB inh 2 18 | STAT1 inh STAT3c 20
O=C(c1ccc(Cl)cc1)c1cnc(-c2ccc(Cl)cc2)s1	none
Cc1cc(/C=N/NC(=O)c2cccs2)c(C)n1-c1ccccc1	APP 5'UTR act 163, STAT3 inh-1 68 | STAT3 inh-2 inactive | NFkB inh 2 27 | STAT1 inh STAT3c inactive
O=C(Nc1ccn(Cc2ccccc2F)n1)c1ccc(COc2ccccc2Cl)cc1	STAT3 inh-1 46 | STAT3 inh-2 46 | NFkB inh 2 inactive | STAT1 inh STAT3c inactive
COc1ccc(N=c2scc(-c3ccc(OC)cc3)n2CCO)cc1	STAT3 inh-1 51.6 | STAT3 inh-2 inactive | NFkB inh 2 inactive | STAT1 inh STAT3c inactive
CCOC(CNC(=O)Cc1c(C)nc2c(-c3ccccc3)c(C)nn2c1C)OCC	none
Cc1ccc(CC2CC(=O)N(Cc3ccco3)C2=O)cc1 (stereo not drawn)	STAT1 activator 142, NF-kB neuron act 4.3
Cc1cc(C)cc(Oc2ccc(N)cc2)c1	none
O=C(NCC(c1cccnc1)N1CCN(c2ccc(F)cc2)CC1)c1ccco1 (stereo not drawn)	none (no result: STAT3 activator, STAT3 inh-1)
O=C(N/N=C/c1ccc([N+](=O)[O-])s1)c1ccncc1	none
CCCOc1ccc(-c2nnc(-c3ccco3)o2)cc1	STAT3 inh-1 78 | STAT3 inh-2 inactive | NFkB inh 2 inactive | STAT1 inh STAT3c inactive
CCOC(=O)c1nnsc1Nc1ccc(C)c(C)c1	none
O=C(c1ccco1)N1CCn2c1nc1ccccc12	none
CCc1ccc(C(=O)COC(=O)c2nn(C)c(=O)c3ccccc23)cc1	none
O=C(NN1C(=O)C2C(c3ccccc3)C=CC(c3ccccc3)C2C1=O)c1cccc(Br)c1 (stereo not drawn)	none
Cc1ccc(Nc2nc(N)nc(CSc3nccn3C)n2)cc1	STAT1 activator 146.3, APP 5'UTR act 140.3, NF-kB neuron act 3.75
CCOC(=O)N1C=CC(C)=C[C@@H]2[C@@H](N3C(=O)c4ccccc4C3=O)C(=O)N21	none
COCCCn1nnnc1SCC(=O)Nc1ccc2c(c1)OCCO2	none

High-throughput results as filed in PubChem.
